Screening results from PubChem BioAssay.
Only some compounds are listed: those with a hit (about 3.1% of all), similar ones and a draw of the others.
GalR3 antagonist – GalR3 antagonists in HEK293 cells, primary screen, cell-based, fluorescence readout | inhibition, % at 3 µM | Galanin receptor type 3 (Homo sapiens), O60755 | HEK293 GalR3-CNG cAMP membrane potential fluorescence; galR3 body fused to GalR1 C-terminus | hit rate 0.44% among 360,000;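 active = inhibition above the screen-wide average plus 3 SD, cut at about 13% in these data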;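 also: forskolin and galanin both at EC90 stimulate the cells; cAMP rise reported by CNG channel membrane potential dye signal; 0% = forskolin plus galanin with DMSO and 100% = forskolin alone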
Target sequence (O60755 1-299 limits assumed): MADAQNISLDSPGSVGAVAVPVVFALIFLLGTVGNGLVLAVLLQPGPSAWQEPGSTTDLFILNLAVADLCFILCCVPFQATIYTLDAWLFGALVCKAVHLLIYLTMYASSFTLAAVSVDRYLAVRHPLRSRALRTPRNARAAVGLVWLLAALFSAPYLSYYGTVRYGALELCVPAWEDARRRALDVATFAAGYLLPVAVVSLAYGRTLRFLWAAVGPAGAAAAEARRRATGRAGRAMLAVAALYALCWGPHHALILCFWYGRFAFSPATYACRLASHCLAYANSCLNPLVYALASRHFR
CHO parental Ca – ATP-evoked calcium signal inhibitors, parental CHO, primary screen, counter-screen for OX1R antagonist project, cell-based, fluorescence, Fluo-8 calcium dye; parental CHO-K1, ATP-induced calcium, Fluo-8 fluorescence; hit rate 0.63% among 330,000; inhibition, % at 5.6 µM;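 active = inhibition above that plate's mean sample inhibition plus 3 SD, cut at about 26% in these data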;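 also: 0% = ATP-challenged DMSO wells and 100% = DMSO wells without ATP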
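Assay system: untransfected parental CHO cell line. Also added: ATP agonist challenge. Dosing: one dose, 5.6 µM nominal. Measured by: Fluo-8 fluorescence. Read-out: % inhibition. Benchmarks: ATP wells versus no-ATP DMSO wells. Repeats: no replicates.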
GPR7 antag – GPR7 receptor antagonists, primary screen, cell-based, fluorescence, single concentration | AID 1861, 2009 | hit rate 1.1% among 290,000 | Neuropeptides B/W receptor type 1 (Homo sapiens), P48145 | GPR7-expressing cells, fluorescence antagonist assay | inhibition, % at 4.4 µM; in the data active = inhibition above about 16%, passing the limit was not always enough;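 also: cells stimulated with the agonist NPW; 0% = agonist with vehicle and 100% = vehicle without agonist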
OX1R antag-1 – OX1R (HCRTR1) antagonists, primary screen, fluorescence, CHO/OX1R cells, Fluo-8 calcium, orexin A. inhibition, % at 5 µM. hit rate 0.43% among 330,000. Fluo-8 calcium fluorescence;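 active = inhibition above its plate's threshold, mean inhibition of all tested compounds on the plate plus 3 SD, cut at about 37% in these data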;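 also: 0% = orexin A challenge wells and 100% = SB-334867-A antagonist wells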
Target sequence (O43613 whole entry, looked up): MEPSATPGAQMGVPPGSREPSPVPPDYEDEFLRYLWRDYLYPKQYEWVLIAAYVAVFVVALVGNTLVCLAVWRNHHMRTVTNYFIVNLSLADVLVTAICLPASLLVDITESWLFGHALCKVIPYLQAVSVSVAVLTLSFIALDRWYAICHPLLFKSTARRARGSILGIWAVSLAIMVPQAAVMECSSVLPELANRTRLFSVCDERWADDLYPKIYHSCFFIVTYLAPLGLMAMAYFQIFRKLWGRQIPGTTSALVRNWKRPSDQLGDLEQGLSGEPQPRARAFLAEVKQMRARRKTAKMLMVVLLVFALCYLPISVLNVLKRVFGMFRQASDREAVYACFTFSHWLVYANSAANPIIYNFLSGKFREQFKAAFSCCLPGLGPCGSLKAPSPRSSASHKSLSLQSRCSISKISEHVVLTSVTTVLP
OX1R antag-2 – antagonists of human orexin 1 receptor (OX1R); Orexin/Hypocretin receptor type 1 (Homo sapiens), O43613; OX1R-expressing cells, FRET antagonist read-out; inhibition, % at 6.6 µM; hit rate 1.8% among 330,000; AID 485270, 2010; in the data active = inhibition mostly above about 38%, no sharp cut-off; inactive = mostly below about 40%;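 also: 0% = agonist challenge alone and 100% = reference antagonist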
GPR7 antag conf – GPR7 receptor antagonists, confirmation, cell-based, fluorescence, single concentration. shares compounds with GPR7 antag. GPR7-expressing cells, calcium fluorescence antagonist mode. inhibition, % at 4.4 µM. hit rate 52% among 2,400. AID 1952, 2009; in the data active = inhibition above about 24%;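 also: stimulated with the GPR7 agonist NPW; 0% = agonist plus vehicle and 100% = vehicle alone without agonist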
MCHR1 antagonist – MCHR1 antagonists in cells, counter-screen for GPR7 antagonist project, cell-based, fluorescence, human | shares compounds with GPR7 antag | MCHR1-expressing cells, fluorescence antagonist assay | inhibition, % at 4.4 µM | hit rate 62% among 2,400; in the data active = inhibition above about 22%;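 also: 0% = vehicle with agonist and 100% = vehicle without agonist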
* hit, by the source's call.

How did COc1ccc(-n2c(=S)[nH]c3[nH]ncc3c2=O)cc1 do in these assays?
GalR3 antagonist: -4.8; CHO parental Ca: -7.3; GPR7 antag: 23.3*; OX1R antag-1: -0.3; OX1R antag-2: 2.9; GPR7 antag conf: 0.0; MCHR1 antagonist: 3.9

Results for Cc1ccc([N+](=O)[O-])cc1NC(=O)CN(C(=O)c1ccccc1Cl)C1CCCCC1 ?
GalR3 antagonist: -6.5; CHO parental Ca: -23.7; GPR7 antag: 35.6*; OX1R antag-1: -28.0; OX1R antag-2: 17.7; GPR7 antag conf: 39.1*; MCHR1 antagonist: 40.7*

How did COc1ccc(OCc2nnc(SCC(=O)N3C(C)CCCC3C)o2)cc1 (centres undefined) do in these assays?
GalR3 antagonist: 4.0; CHO parental Ca: 0.3; GPR7 antag: 1.0; OX1R antag-1: -23.2; OX1R antag-2: 10.8

How did CC(C)CCNC(=O)NC(=O)CN1C(=O)NC2(CCCCC2)C1=O do in these assays?
GalR3 antagonist: -1.0; CHO parental Ca: -15.1; GPR7 antag: 23.8*; OX1R antag-1: -17.9; OX1R antag-2: 14.5; GPR7 antag conf: -7.9; MCHR1 antagonist: -2.2

What do the screens show for `CCN1CCN(c2c(/C=C3\SC(=S)N(Cc4ccco4)C3=O)c(C)c(C#N)c(=O)n2C)CC1`?
GalR3 antagonist: -2.6; CHO parental Ca: 7.2; GPR7 antag: -6.8; OX1R antag-1: 7.8; OX1R antag-2: 8.6

What do the screens show for `Cc1ccc(N2C(=O)CS/C2=N\C(=S)Nc2ccccc2)cc1`?
GalR3 antagonist: 1.9; CHO parental Ca: 26.9; GPR7 antag: 1.8; OX1R antag-1: -14.4; OX1R antag-2: 30.9

Results for N#CC(C#N)=C1C=C2C=C(N3CCOCC3)CCC2CC1 (centres undefined) ?
GalR3 antagonist: -4.0; GPR7 antag: 34.1*; GPR7 antag conf: 82.4*; MCHR1 antagonist: 96.5*

How did COC(=O)c1ccc(NC(=O)CSc2nc(=O)n3cccc(C)c3n2)cc1 do in these assays?
GalR3 antagonist: -3.9; CHO parental Ca: -22.5; OX1R antag-1: -28.7; OX1R antag-2: 6.0

What do the screens show for `CCc1ccc(CNC(=O)CCC(=O)N2Cc3cccc(OC)c3Oc3ncccc32)cc1`?
GalR3 antagonist: -2.8; CHO parental Ca: -25.3; GPR7 antag: 23.4*; OX1R antag-1: -53.0; OX1R antag-2: 18.3; GPR7 antag conf: 3.1; MCHR1 antagonist: -5.4

Results for Cc1cccc(CSCCNC(=O)CSCc2ccc([N+](=O)[O-])cc2)c1 ?
GalR3 antagonist: -5.9; CHO parental Ca: 0.2; GPR7 antag: 53.1*; OX1R antag-1: -13.6; OX1R antag-2: 16.7; GPR7 antag conf: 35.8*; MCHR1 antagonist: 73.1*

Results for O=c1[nH]c2cc3c(cc2cc1CN(Cc1ccco1)C(=S)NCCCN1CCOCC1)OCCO3 ?
GalR3 antagonist: -1.9; CHO parental Ca: -14.9; GPR7 antag: 99.7*; OX1R antag-1: -39.6; OX1R antag-2: 5.8; GPR7 antag conf: 4.2; MCHR1 antagonist: -3.4

What do the screens show for `O=C(CCNC(=O)c1ccco1)Nc1ccccc1OC(F)F`?
GalR3 antagonist: -7.1; CHO parental Ca: -9.7; GPR7 antag: -11.8; OX1R antag-1: 0.6; OX1R antag-2: 5.3

What do the screens show for `COCC(=O)NC1CCN(CC(=O)Nc2ccccc2[N+](=O)[O-])CC1`?
GalR3 antagonist: -0.1; CHO parental Ca: -6.9; GPR7 antag: -7.2; OX1R antag-1: -6.1; OX1R antag-2: 30.7

How did COc1ccc(/C=C2\SC(N3CCCCC3)=NC2=O)cc1 do in these assays?
GalR3 antagonist: -9.2; CHO parental Ca: -25.7; GPR7 antag: 22.2; OX1R antag-1: -20.0; OX1R antag-2: 22.6

Results for O=C(COC(=O)CCC(=O)c1ccc(F)cc1)Nc1nnc(-c2ccccc2)o1 ?
GalR3 antagonist: -3.1; CHO parental Ca: 4.1; OX1R antag-1: -14.9; OX1R antag-2: 16.3

What do the screens show for `COc1ccc(C(=O)Nc2ccc([N+](=O)[O-])cn2)c(OC)c1`?
GalR3 antagonist: -0.1; CHO parental Ca: -7.5; GPR7 antag: -1.7; OX1R antag-1: -14.9; OX1R antag-2: 10.7

What do the screens show for `CCc1cc(C(=O)OC)c(NC(=O)CCCC(=O)O)s1`?
GalR3 antagonist: 2.4; CHO parental Ca: 8.1; GPR7 antag: 26.2*; OX1R antag-1: -4.0; OX1R antag-2: 8.4; GPR7 antag conf: -2.7; MCHR1 antagonist: 0.0

How did COc1ccc(Cc2noc(=O)[nH]2)cc1 do in these assays?
GalR3 antagonist: -6.3

Results for COc1ccc(NC(=O)C2CCN(S(=O)(=O)c3ccc(N4CCCC4=O)cc3)CC2)cc1OC ?
GalR3 antagonist: -9.7; CHO parental Ca: -20.4; GPR7 antag: -3.1; OX1R antag-1: -16.9; OX1R antag-2: 3.5

Results for CC1=NN(C(C#N)c2ccccc2)C(c2ccccc2)C1 (centres undefined) ?
GalR3 antagonist: -4.8; CHO parental Ca: 0.4; GPR7 antag: 36.7*; OX1R antag-1: -7.4; OX1R antag-2: 7.3; GPR7 antag conf: 4.7; MCHR1 antagonist: -2.5

How did CC(=O)Nc1cc(-c2cccc(C(=O)NCCN(C)C)c2)cn2c(-c3cccc(C(F)(F)F)c3)cnc12 do in these assays?
GalR3 antagonist: -5.4

Results for Cc1ccc(C(=O)N/N=C/c2ccoc2)cc1C ?
GalR3 antagonist: -2.4; CHO parental Ca: -8.8; GPR7 antag: 25.5*; OX1R antag-1: -50.2; OX1R antag-2: 5.1; GPR7 antag conf: 4.0; MCHR1 antagonist: 6.0

What do the screens show for `Cc1cc(C)c[n+](-c2[nH]c(=O)sc2/C=N/N=C(\[O-])c2cccnc2)c1`?
GalR3 antagonist: -1.9; CHO parental Ca: 13.3; GPR7 antag: -3.0; OX1R antag-1: -15.8; OX1R antag-2: 19.2

Results for Cc1ccc(NS(=O)(=O)c2cc(Br)cnc2N)c(Cl)c1 ?
GalR3 antagonist: -5.9; CHO parental Ca: -21.2; GPR7 antag: -1.9; OX1R antag-1: -13.6; OX1R antag-2: 12.8

Results for CSc1ccc2c(c1)N(CCC1CCCCN1C)c1ccccc1S2 (centres undefined) ?
GalR3 antagonist: -9.0; CHO parental Ca: 28.3; GPR7 antag: 42.5*; OX1R antag-1: 12.2; OX1R antag-2: 10.8; GPR7 antag conf: 76.4*; MCHR1 antagonist: 83.3*

How did N#CCCN(C(=O)COC(=O)c1ccc(Cl)nc1)c1ccc2c(c1)OCCO2 do in these assays?
GalR3 antagonist: -6.4
